Assay results reported in ChEMBL document CHEMBL4706639, “Discovery of Novel Azetidine Amides as Potent Small-Molecule STAT3 Inhibitors” (J Med Chem, 2021).
Activity calls are given as the source filed them. The calls are words filed in the database; no cut-off is given here.

Legend:
[1] = molecular target: T1, Signal transducer and activator of transcription 1 (Mus musculus) (UniProt P42225); assay: Inhibition of oligonucleotide [32P]-labelled 5'-AGCITCATTTCCCGTAAATCCCTA probe binding to STAT1 homodimer in mouse NIH3T3 nuclear extract at 10 uM preincubated for 30 mins followed by hSIE probe addition by EMSA analysis
T1 sequence (whole entry): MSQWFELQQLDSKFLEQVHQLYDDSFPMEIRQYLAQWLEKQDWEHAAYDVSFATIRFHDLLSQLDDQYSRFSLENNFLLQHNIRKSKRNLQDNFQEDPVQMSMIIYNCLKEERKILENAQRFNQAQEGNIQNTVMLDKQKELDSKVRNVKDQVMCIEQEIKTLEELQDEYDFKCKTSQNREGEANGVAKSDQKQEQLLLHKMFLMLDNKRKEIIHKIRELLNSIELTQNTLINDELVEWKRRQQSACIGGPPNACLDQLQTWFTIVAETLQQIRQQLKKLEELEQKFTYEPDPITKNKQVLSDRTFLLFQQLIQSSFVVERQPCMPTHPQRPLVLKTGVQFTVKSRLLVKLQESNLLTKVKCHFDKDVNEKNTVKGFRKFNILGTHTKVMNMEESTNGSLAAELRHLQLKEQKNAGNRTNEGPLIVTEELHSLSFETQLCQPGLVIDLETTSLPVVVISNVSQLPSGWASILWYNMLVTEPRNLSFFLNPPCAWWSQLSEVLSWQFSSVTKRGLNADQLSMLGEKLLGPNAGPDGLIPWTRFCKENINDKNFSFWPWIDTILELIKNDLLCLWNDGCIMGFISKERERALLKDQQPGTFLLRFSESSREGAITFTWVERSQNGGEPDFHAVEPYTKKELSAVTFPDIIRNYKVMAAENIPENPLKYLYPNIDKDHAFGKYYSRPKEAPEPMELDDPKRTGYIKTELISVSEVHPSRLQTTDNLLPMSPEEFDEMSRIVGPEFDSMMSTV

NIH3T3 = assay: Inhibition of oligonucleotide [32P]-labelled 5'-AGATTTCTAGGAATTCAA probe binding to STAT5 homodimer in mouse NIH3T3 nuclear extract at 10 uM preincubated for 30 mins followed by MGFe probe addition by EMSA analysis
[2] = molecular target: T2, Signal transducer and activator of transcription 3 (Mus musculus, UniProt P42227); assay: Inhibition of oligonucleotide [32P]-labelled 5'-AGCITCATTTCCCGTAAATCCCTA probe binding to STAT3 SH2 domain (unknown origin) preincubated for 30 mins followed by hSIE probe addition by EMSA analysis
MDA-MB-231 [3] = assay: Antiproliferative activity against human MDA-MB-231 cells assessed as reduction in cell viability incubated for 72 hrs by CyQuant assay; type: functional, cell-based; conditions: MDA-MB-231, 72 h
[4] = molecular target: T2, Signal transducer and activator of transcription 3; assay: Inhibition of oligonucleotide [32P]-labelled 5'-AGCITCATTTCCCGTAAATCCCTA probe binding to STAT3 SH2 domain in mouse NIH3T3/v-Src nuclear extract preincubated for 30 mins followed by hSIE probe addition by EMSA analysis; type: subcellular, Nucleus
[5] = Inhibition of oligonucleotide [32P]-labelled 5'-AGATTTCTAGGAATTCAA probe binding to STAT5 homodimer in mouse NIH3T3 nuclear extract preincubated for 30 mins followed by MGFe probe addition by EMSA analysis
MDA-MB-468 [6] = assay: Antiproliferative activity against human MDA-MB-468 cells harbouring STAT3 assessed as reduction in cell viability at upto 10 uM incubated for 72 hrs by CyQuant assay; type: functional, cell-based; conditions: dose microM <=10, time 72.0 hrs
MDA-MB-231 [7] = assay: Antiproliferative activity against human MDA-MB-231 cells harbouring STAT3 assessed as reduction in cell viability at upto 10 uM incubated for 72 hrs by CyQuant assay; type: functional, cell-based; conditions: for EC50: MDA-MB-231, 72 h
MCF7 [8] = assay: Antiproliferative activity against human MCF7 cells assessed as reduction in cell viability at 2 uM incubated for 24 hrs by Trypan blue exclusion dye based phase contrast microscopic analysis; type: functional
In short: (§1)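 Cells in 6-well culture, untreated or treated once with 2 μM compound. Harvested every 24 h (up to 96 h) and counted as viable cells by trypan blue exclusion under phase-contrast microscopy. Counts plotted against duration of treatment.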

[9] = molecular target: Signal transducer and activator of transcription 3 (Homo sapiens) (UniProt P40763); assay: Inhibition of oligonucleotide [32P]-labelled 5'-AGCITCATTTCCCGTAAATCCCTA hSIE probe binding to STAT3 in human MDA-MB-468 cell nuclear extract at 5 uM by EMSA analysis; conditions: time upper […], TDE = time-dependent effect
MCF7 [10] = assay: Antiproliferative activity against human MCF7 cells assessed as reduction in cell viability incubated for 72 hrs by CyQuant assay; type: functional, cell-based; conditions: MCF7, 72 h
MCF-10A = assay: Cytotoxicity against human MCF-10A cells assessed as reduction in cell viability incubated for 72 hrs by CyQuant assay; type: cell-based
MDA-MB-231 [11] = assay: Anticlonogenic activity against human MDA-MB-231 cells assessed as inhibition of colony formation upto 1 uM incubated for 4 hrs by crystal violet staining based assay; type: functional, cell-based; conditions: dose microM <=1, time 4.0 hrs
In short: (§2)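 MDA-MB-231 cells seeded as single-cell cultures (250 cells per well), treated once the next day with compound at 0–1 μM and grown until large colonies were visible. Colonies stained with crystal violet for 4 h and photographed. Three independent determinations.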

MDA-MB-468 [12] = assay: Antiproliferative activity against human MDA-MB-468 cells harbouring STAT3 assessed as reduction in cell viability incubated for 72 hrs by CyQuant assay; type: functional, cell-based; conditions: MDA-MB-468, 72 h
MDA-MB-231 [13] = assay: Anticlonogenic activity against human MDA-MB-231 cells assessed as inhibition of colony formation at 0.5 to 1 uM incubated for 4 hrs by crystal violet staining based assay; type: functional, cell-based; conditions: dose 0.5-1 µM; in short: as §2
[14] = molecular target: Signal transducer and activator of transcription 3 (Homo sapiens) (UniProt P40763); assay: Inhibition of STAT3 phosphorylation at Y705 residues in human MDA-MB-468 whole cell lysate at 0.5 to 2 uM incubated for 2 hrs by immunoblotting analysis; type: subcellular; conditions: dose 0.5-2 µM
[15] = molecular target: Signal transducer and activator of transcription 3 (Homo sapiens) (UniProt P40763); assay: Inhibition of oligonucleotide [32P]-labelled 5'-AGCITCATTTCCCGTAAATCCCTA hSIE probe binding to STAT3 in human MDA-MB-468 cell nuclear extract at 0.5 to 5 uM incubated for 3 hrs by EMSA analysis; conditions: dose 0.5-5 µM
MDA-MB-231 [16] = assay: Antiproliferative activity against human MDA-MB-231 cells assessed as reduction in cell viability at 2 uM incubated for 24 hrs by Trypan blue exclusion dye based phase contrast microscopic analysis; type: functional; in short: as §1
[17] = molecular target: Signal transducer and activator of transcription 3 (Homo sapiens) (UniProt P40763); assay: Inhibition of STAT3 phosphorylation at Y705 residues in human MDA-MB-468 whole cell lysate at 3 uM at 24 hrs by immunoblotting analysis; type: subcellular
In short: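 MDA-MB-468 cells (DMEM, 10% heat-inactivated FBS) treated with 3 μM compound for 3–24 h or 0.05% DMSO; equal-protein whole-cell RIPA lysates run on SDS-PAGE and immunoblotted for pY705STAT3, total STAT3 and tubulin. Representative of two to three independent determinations.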

[18] = molecular target: Signal transducer and activator of transcription 3 (Homo sapiens) (UniProt P40763); assay: Binding affinity to STAT3 (unknown origin) assessed as change in entropy by isothermal titration calorimetry
[19] = molecular target: Signal transducer and activator of transcription 3 (Homo sapiens) (UniProt P40763); assay: Binding affinity to STAT3 (unknown origin) assessed as change in enthalpy by isothermal titration calorimetry

T2 sequence (P42227 whole entry, the tested form may be a part): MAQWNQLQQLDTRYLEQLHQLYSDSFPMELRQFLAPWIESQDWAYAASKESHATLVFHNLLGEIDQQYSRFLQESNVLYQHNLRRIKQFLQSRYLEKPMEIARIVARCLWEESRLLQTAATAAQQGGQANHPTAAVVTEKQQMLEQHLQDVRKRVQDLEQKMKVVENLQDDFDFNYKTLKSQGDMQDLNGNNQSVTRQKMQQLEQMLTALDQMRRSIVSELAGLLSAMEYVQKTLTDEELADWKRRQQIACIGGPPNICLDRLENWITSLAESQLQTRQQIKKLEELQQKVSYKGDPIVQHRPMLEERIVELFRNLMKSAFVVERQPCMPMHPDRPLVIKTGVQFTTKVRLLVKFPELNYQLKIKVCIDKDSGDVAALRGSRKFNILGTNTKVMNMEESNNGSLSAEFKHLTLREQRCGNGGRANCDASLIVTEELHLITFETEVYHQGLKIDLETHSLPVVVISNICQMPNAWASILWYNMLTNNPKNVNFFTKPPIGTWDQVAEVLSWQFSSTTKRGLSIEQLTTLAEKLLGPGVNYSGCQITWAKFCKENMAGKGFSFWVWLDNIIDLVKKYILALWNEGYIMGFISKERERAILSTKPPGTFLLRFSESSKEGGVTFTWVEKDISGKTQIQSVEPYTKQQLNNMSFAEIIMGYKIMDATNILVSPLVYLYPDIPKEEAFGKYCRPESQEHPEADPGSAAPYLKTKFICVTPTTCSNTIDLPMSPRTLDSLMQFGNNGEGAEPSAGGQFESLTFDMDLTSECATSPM
Chain of Signal transducer and activator of transcription 3 (Homo sapiens) (P40763 whole entry): as the sequence (P42227 whole entry, the tested form may be a part) above, with D760E counted along it

O=C(O)c1ccc(N(Cc2ccc(C3CCOCC3)cc2)C(=O)[C@H]2CCN2S(=O)(=O)c2c(F)c(F)c(F)c(F)c2F)cc1O
inhibition [1]: Active | inhibition (NIH3T3): Active

NC(=O)c1ccc(N(Cc2ccc(C3CCCCC3)cn2)C(=O)[C@H]2CCN2S(=O)(=O)c2c(F)c(F)c(F)c(F)c2F)c(F)c1
IC50 [2]: > 2 µM

O=C(O)c1cc(F)c(N(Cc2ccc(C3CCCCC3)cc2)C(=O)[C@H]2CCN2S(=O)(=O)c2c(F)c(F)c(F)c(F)c2F)cc1O
inhibition [1]: Active | inhibition (NIH3T3): Active

COC(=O)c1ccc(N(Cc2ccc(C3CCCCC3)cc2)C(=O)[C@H]2CCN2S(=O)(=O)c2c(F)c(F)c(F)c(F)c2F)c(F)c1
EC50 (MDA-MB-231 [3]): 4.4 µM | inhibition [1]: Active | IC50 [4]: > 4 µM | inhibition (NIH3T3): Active

O=C(O)c1ccc(N(Cc2ccc(C3CCCCC3)cc2)C(=O)[C@H]2CCN2S(=O)(=O)c2c(F)c(F)c(F)c(F)c2F)c(F)c1
EC50 (MDA-MB-231 [3]): > 10 µM | IC50 [5]: 17.5 µM

O=C(O)c1ccc(N(Cc2ccc(C3CCCCC3)cc2)C(=O)[C@H]2CCN2S(=O)(=O)c2c(F)c(F)c(F)c(F)c2F)cc1O
Activity (MDA-MB-468 [6]): inactive | Activity (MDA-MB-231 [7]; dose microM <=10, time 72.0 hrs): inactive | IC50 [5]: 9.3 µM

COC(=O)c1ccc(N(Cc2ccc(C3CCCCC3)cc2)C(=O)[C@H]2CCN2S(=O)(=O)c2c(F)c(F)c(F)c(F)c2F)cc1O
EC50 (MDA-MB-231 [3]): 2.7 µM | inhibition [1]: Active | IC50 [4]: > 4 µM | inhibition (NIH3T3): Active

O=C(O)c1ccc(N(Cc2ccc(C3CCCCC3)nc2)C(=O)[C@H]2CCN2S(=O)(=O)c2c(F)c(F)c(F)c(F)c2F)cc1O
inhibition [1]: Active | inhibition (NIH3T3): Active

CNC(=O)c1ccc(N(Cc2ccc(C3CCCCC3)cn2)C(=O)[C@H]2CCN2S(=O)(=O)c2c(F)c(F)c(F)c(F)c2F)cc1O
Activity (MCF7 [8]): inactive | EC50 (MDA-MB-231 [3]): 1.8 µM | inhibition [1]: Active | inhibition [9]: Tde | EC50 (MCF7 [10]): 3.8 µM | EC50 (MCF-10A): 4.6 µM | inhibition (NIH3T3): Active | inhibition (MDA-MB-231 [11]): inactive | EC50 (MDA-MB-468 [12]): 1.8 µM

COC(=O)c1ccc(N(Cc2cnc(C3CCCCC3)cn2)C(=O)[C@H]2CCN2S(=O)(=O)c2c(F)c(F)c(F)c(F)c2F)c(F)c1
inhibition (MDA-MB-231 [13]): Active | EC50 (MCF7 [10]): 8.9 µM | IC50 [4]: > 10 µM | EC50 (MCF-10A): 4 µM | EC50 (MDA-MB-468 [12]): 1.4 µM

O=C(O)c1ccc(N(Cc2ccc(C3CCCCC3)cn2)C(=O)[C@H]2CCN2S(=O)(=O)c2c(F)c(F)c(F)c(F)c2F)cn1
IC50 [4]: > 2 µM

CC(=O)c1cc2c(o1)C(=O)c1ccccc1C2=O [NAPABUCASIN]
inhibition [14]: Active | EC50 (MDA-MB-231 [7]): 1.8 µM | EC50 (MCF7 [10]): 1.49 µM | inhibition [15]: Active

O=C1NC(=O)c2cc(N(Cc3ccc(C4CCCCC4)cn3)C(=O)[C@H]3CCN3S(=O)(=O)c3c(F)c(F)c(F)c(F)c3F)ccc21
Activity (MDA-MB-231 [16]): Active | Activity (MCF7 [8]): inactive | EC50 (MDA-MB-231 [3]): 1.7 µM | inhibition (MDA-MB-231 [13]): Active | inhibition [9]: Tde | EC50 (MCF7 [10]): 7 µM | EC50 (MCF-10A): 8.1 µM | inhibition [17]: inactive | EC50 (MDA-MB-468 [12]): 1.9 µM | -TdeltaS [18]: -3.25 kcal/mol | deltaH [19]: -4.97 kcal/mol

O=C(O)c1coc(N(Cc2ccc(C3CCCCC3)cc2)C(=O)[C@H]2CCN2S(=O)(=O)c2c(F)c(F)c(F)c(F)c2F)n1
IC50 [4]: > 5 µM

O=C(NO)c1ccc(N(Cc2ccc(C3CCCCC3)cc2)C(=O)[C@H]2CCN2S(=O)(=O)c2c(F)c(F)c(F)c(F)c2F)cc1O
EC50 (MDA-MB-231 [3]): 5.1 µM | inhibition [1]: Active | EC50 (MCF7 [10]): 9.7 µM | EC50 (MCF-10A): 7.5 µM | inhibition (NIH3T3): Active | EC50 (MDA-MB-468 [12]): 6.4 µM

O=C(NO)c1ccc(N(Cc2ccc(C3CCCCC3)cc2)C(=O)[C@H]2CCN2S(=O)(=O)c2c(F)c(F)c(F)c(F)c2F)c(F)c1
inhibition [1]: Active | inhibition (NIH3T3): Active

O=C(NO)c1ccc(N(Cc2cnc(C3CCCCC3)cn2)C(=O)[C@H]2CCN2S(=O)(=O)c2c(F)c(F)c(F)c(F)c2F)c(F)c1
IC50 [2]: > 2 µM

COc1ccc(S(=O)(=O)Nc2cc(-c3c(O)ccc4ccccc34)c(O)c3ccccc23)cc1 [C-188-9]
EC50 (MDA-MB-231 [7]): 25.7 µM | EC50 (MCF7 [10]): 13.8 µM

COC(=O)c1ccc(N(Cc2cnc(C3CCCCC3)cn2)C(=O)[C@H]2CCN2S(=O)(=O)c2c(F)c(F)c(F)c(F)c2F)cc1O
inhibition (MDA-MB-231 [13]): Active | EC50 (MCF7 [10]): 5.7 µM | IC50 [4]: 7.5 µM | EC50 (MCF-10A): 3.8 µM | EC50 (MDA-MB-468 [12]): 1.6 µM

O=C(O)c1ccc(N(Cc2ccc(C3CCCC3)cc2)C(=O)[C@H]2CCN2S(=O)(=O)c2c(F)c(F)c(F)c(F)c2F)cc1O
inhibition [1]: Active | inhibition (NIH3T3): Active

O=C(O)c1ccc(N(Cc2ccc(C3CCOCC3)nc2)C(=O)[C@H]2CCN2S(=O)(=O)c2c(F)c(F)c(F)c(F)c2F)cc1O
inhibition [1]: Active | inhibition (NIH3T3): Active
